In ChEMBL document CHEMBL1287789, “4-deoxy-4-fluoro-xyloside derivatives as inhibitors of glycosaminoglycan biosynthesis” (Bioorg Med Chem Lett, 2010):
Active and inactive are the calls of the source. The rule behind the calls is not given here.

Experiments:
[1] = species: Bos taurus; experiment: Inhibition of glycosaminoglycan biosynthesis in BLMVEC assessed as [3H]glucosamine incorporation at 300 uM after 24 hrs by liquid scintillation counting; assay type: functional
Method in brief: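 Cells seeded at 2 × 10⁵/well and grown 24 h at 37 °C, then switched to DMEM with 1 mM glucose and 10% dialyzed FBS. Treated 24 h with 300 µM compound (from 30 mM DMSO stock) or DMSO alone, with ³H-glucosamine. Pronase digest overnight at 37 °C; GAGs bound to DEAE-Sepharose, washed at pH 6.0 with 0.1 M NaCl, eluted with 1 M NaCl; eluate radioactivity by scintillation counting.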

[2] = Cytotoxicity against BLMVEC assessed as cell viability at <=300 uM after 24 hrs by celltiter blue assay; parameters: species or system Bos taurus; details: cattle
Method in brief: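 Bovine lung microvascular endothelial cells seeded at 2.5 × 10⁴ cells/well in duplicate, Ham's F-12 with 10% FBS. Exposed to DMSO (control) or compound at 0.1, 0.3 and 1.0 mM for 24 h at 37 °C; 3% H₂O₂ as control. CellTiter-Blue added for 2 h, stopped with 3% SDS, fluorescence read at ex 560/em 590 nm.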

[3] = species: Bos taurus; experiment: Inhibition of glycosaminoglycan biosynthesis in BLMVEC assessed as [3H]-labeled-GAG chains by anion exchange chromatography; assay type: functional; details: dose or concentration not given here
Method in brief: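 ³H-glucosamine-labelled GAG chains from cells given 300 µM compound or DMSO for 24 h were run on DEAE-HPLC. Elution over 80 min with a 0.2–1 M NaCl linear gradient, monitored by an in-line radiometric detector; heparan sulfate and chondroitin sulfate resolved as separate peaks between 20 and 50 min.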

SMILES	inhibition [1]	Activity [2]	inhibition [3] [%]
O=[N+]([O-])c1ccc(OCc2cn([C@H]3OC[C@@H](F)[C@H](O)[C@H]3O)nn2)cc1	80%	Non-toxic	80
O[C@@H]1[C@@H](O)[C@H](n2cc(COc3ccc(F)cc3)nn2)OC[C@H]1F	Active	Non-toxic	–
O[C@@H]1[C@@H](O)[C@H](n2cc(COCc3ccc4ccccc4c3)nn2)OC[C@H]1F	inactive	Non-toxic	–
O[C@@H]1[C@@H](O)[C@@H](n2cc(-c3ccc4ccccc4c3)nn2)OC[C@H]1F	Active	Non-toxic	–
O=[N+]([O-])c1ccc(OCc2cn([C@@H]3OC[C@@H](F)[C@H](O)[C@H]3O)nn2)cc1	80%	Non-toxic	80
O[C@@H]1[C@@H](O)[C@@H](n2cc(COCc3ccc4ccccc4c3)nn2)OC[C@H]1F	Active	Non-toxic	–
O[C@@H]1[C@@H](O)[C@@H](n2cc(COc3ccc(F)cc3)nn2)OC[C@H]1F	Active	Non-toxic	–
